What was measured:
Rattus norvegicus [1] = species on record: Rattus norvegicus; assay: Antiinflammatory activity against adjuvant induced arthritis in male charles river rats; type: functional
[2] = Elimination half life at dose of 14.7 uM/kg oral route; type: ADME, organism-based; conditions: in vivo
[3] = TD50/ED50 value of the compound; type: functional
How it was run: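 Ratio of the GI lesion TD50 to the established adjuvant arthritis paw ED50, both measured orally in rats.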

[4] = Gastrointestinal safety of a compound relative to indomethacin and piroxicam; type: ADME
How it was run: (§1)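 Male Sprague-Dawley rats (~165 g) received a single oral dose of drug or vehicle. Stomach and small intestine were examined for mucosal lesions under a 10× dissecting microscope in coded, randomized order. Any single lesion counted as positive. TD50 was calculated by the moving-average method.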

[5] = Elimination half life at dose of 14.7 uM/kg intravenous route; type: ADME, organism-based; conditions: in vivo
[6] = Maximum blood level reached after an oral dose 14.7 uM/kg oral route; type: ADME, organism-based; design: dose 14.7 uM/kg, route oral; conditions: in vivo
[7] = Volume of distribution at dose of 14.7 uM/kg intravenous route; type: ADME, organism-based; conditions: in vivo
Rattus norvegicus [8] = assay: Safety assessment in adjuvant induced arthritis rat model (AA),po; type: functional
[9] = Maximum blood level reached after an oral dose of 14.7 uM/kg intravenous route; type: ADME, organism-based; conditions: in vivo
[10] = Bioavailability at a dose of 7.1 uM/kg, iv; type: ADME, organism-based; conditions: eutheria, in vivo
[11] = Elimination half life at a dose of 14.3 uM/kg, po; type: ADME, organism-based; conditions: in vivo
[12] = Volume of distribution at a dose of 7.1 uM/kg, iv; type: ADME, organism-based; conditions: in vivo
[13] = Maximum blood level reached after an oral dose of 5.0 mg/kg; type: ADME, organism-based; design: dose 5 mg/kg, route oral; conditions: in vivo
[14] = Elimination half life at a dose of 7.1 uM/kg, iv; type: ADME, organism-based; conditions: in vivo
[15] = Cmax value at a dose of 7.1 uM/kg, iv; type: ADME, organism-based; design: dose 7.1 uM/kg, route intravenous; conditions: in vivo
Rattus norvegicus [16] = species on record: Rattus norvegicus; assay: Compound was evaluated for 12 day tolerance in long evans rats; type: functional
Rattus norvegicus [17] = species on record: Rattus norvegicus; assay: Maximum tolerated dose for 12 days in long evans rats; type: functional
Mus musculus [18] = species on record: Mus musculus; assay: Activity in the mouse oral contact sensitivity model; type: functional
Rattus norvegicus [19] = assay: Safety assessment in adjuvant induced arthritis rat model (AA),day 18,po; type: functional; conditions: 432 h
Rattus norvegicus [20] = species on record: Rattus norvegicus; assay: Effective dose required for prevention of nonestablished adjuvant arthritis model wih an oral paw 18-day; type: functional; conditions: 432 h
[21] = biological target: T1, Polyunsaturated fatty acid 5-lipoxygenase (Rattus norvegicus, UniProt P12527); assay: Inhibitory activity against rat basophilic leukemia 5-lipoxygenase
T1 sequence (P12527 whole entry): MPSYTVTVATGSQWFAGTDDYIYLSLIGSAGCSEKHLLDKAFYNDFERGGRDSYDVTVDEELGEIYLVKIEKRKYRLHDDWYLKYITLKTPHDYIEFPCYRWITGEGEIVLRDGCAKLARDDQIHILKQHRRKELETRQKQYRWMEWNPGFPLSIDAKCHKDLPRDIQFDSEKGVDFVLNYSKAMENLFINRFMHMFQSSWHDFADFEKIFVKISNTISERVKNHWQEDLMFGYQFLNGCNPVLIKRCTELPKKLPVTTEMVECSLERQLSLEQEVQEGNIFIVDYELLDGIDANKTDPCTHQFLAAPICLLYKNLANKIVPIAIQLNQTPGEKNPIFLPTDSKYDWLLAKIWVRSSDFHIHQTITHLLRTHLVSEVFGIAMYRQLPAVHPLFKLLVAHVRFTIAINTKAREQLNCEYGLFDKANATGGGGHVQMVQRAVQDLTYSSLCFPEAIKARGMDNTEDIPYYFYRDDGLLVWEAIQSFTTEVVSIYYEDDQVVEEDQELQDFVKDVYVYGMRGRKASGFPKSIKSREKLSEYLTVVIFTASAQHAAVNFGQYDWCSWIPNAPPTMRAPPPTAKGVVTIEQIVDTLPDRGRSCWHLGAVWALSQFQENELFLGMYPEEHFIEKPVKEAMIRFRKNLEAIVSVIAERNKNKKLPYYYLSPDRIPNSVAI

[22] = (§2) Safety assessment in car paw assay, po; type: toxicity
[23] = Maximum blood level reached after an iv dose of 12.2 uM/kg; type: ADME, organism-based; design: dose 12.2 uM/kg, route intravenous; conditions: in vivo
[24] = Volume of distribution at dose of 12.2 uM/kg, iv; type: ADME, organism-based; conditions: in vivo
[25] = Elimination half life at dose of 12.2 uM/kg, iv; type: ADME, organism-based; conditions: in vivo
[26] = Elimination half life at dose of 12.2uM/kg, po; conditions: in vivo
[27] = Elimination half life at a dose of 6.3 uM/kg iv; type: ADME, organism-based; conditions: in vivo
[28] = Ratio (12-day no effect/AA ED50) of the compound; type: functional
How it was run: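 Maximum no-effect dose from the 12-day study divided by the adjuvant arthritis ED50. […] Read-outs were mortality, pharmacologic or toxic signs, body and organ weights and gross necropsy.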

[29] = Cmax value at a dose of 6.3 uM/kg, iv; type: ADME, organism-based; design: dose 6.3 uM/kg, route intravenous; conditions: in vivo
[30] = Volume of distribution at a dose of 6.3 uM/kg, iv; type: ADME, organism-based; conditions: in vivo
[31] = Cmax value at a dose of 12.7 uM/kg, po; type: ADME, organism-based; design: dose 12.7 uM/kg, route oral; conditions: in vivo
[32] = Elimination half life at a dose of 12.7 uM/kg, po; type: ADME, organism-based; conditions: in vivo
Rattus norvegicus [33] = assay: as §2; type: functional
Rattus norvegicus [34] = species on record: Rattus norvegicus; assay: Activity in the nonestablished adjuvant-induced arthritis model; type: functional
Mus musculus [35] = species on record: Mus musculus; assay: Effective dose of compound against analgesia was determined by phenylquinone writhing assay
[36] = Gastrointestinal safety of a compound relative to indomethacin and piroxicam in rats; type: ADME, organism-based; conditions: rat, in vivo; how it was run: as §1
[37] = Maximum blood level reached at dose of 10.6 uM/kg orally; type: ADME, organism-based; design: dose 10.6 uM/kg, route oral; conditions: in vivo, po
[38] = Elimination half life at dose of 10.6 uM/kg orally; type: ADME, organism-based; conditions: in vivo, po
[39] = Volume of distribution at dose of 10.6 uM/kg intravenously; type: ADME, organism-based; conditions: in vivo, iv
[40] = Elimination half life at dose of 10.6 uM/kg intravenously; type: ADME, organism-based; conditions: in vivo, iv
[41] = Maximum blood level reached after an dose of 10.6 uM/kg intravenously; type: ADME, organism-based; design: dose 10.6 uM/kg, route intravenous; conditions: in vivo, iv

CS(=O)(=O)c1ccc(-c2[nH]c(I)c(I)c2-c2ccc(F)cc2)cc1
ED50 (Rattus norvegicus [1]): 41.3 mg/kg

CS(=O)(=O)c1ccc(-c2[nH]c(C#N)cc2-c2ccc(F)cc2)cc1
half-life [2]: 17.3 h
TD50/ED50 [3]: > 100
TD50 [4]: > 381 µmol/kg
ED50 (Rattus norvegicus [1]): 1.3 mg/kg
half-life [5]: 13.7 h
Cmax [6]: 2.9 uM l-1
Vd [7]: 5.7 L/kg
ED50 (Rattus norvegicus [8]; read-out: ED50): 3.82 µmol/kg
Cmax [9]: 4.1 uM l-1

Cn1c(Br)c(Br)c(-c2ccc(F)cc2)c1-c1ccc(S(C)(=O)=O)cc1
ED50 (Rattus norvegicus [1]): 4.16 mg/kg

CS(=O)(=O)c1ccc(-c2[nH]c(Cl)cc2-c2ccc(F)cc2)cc1
F [10]: 1
TD50/ED50 [3]: 70
TD50 [4]: 100 µmol/kg
ED50 (Rattus norvegicus [1]): 0.5 mg/kg
ED30 (Rattus norvegicus [8]): 1.43 µM/kg
half-life [11]: 5.8 h
Vd [12]: 9 L/kg
Cmax [13]: 2.3 uM l-1
half-life [14]: 6.1 h
Cmax [15]: 1.4 uM l-1

CS(=O)(=O)c1ccc(-c2[nH]c(S(C)(=O)=O)cc2-c2ccc(F)cc2)cc1
ED50 (Rattus norvegicus [1]): 36.6 mg/kg

CC(C)Cc1ccc(C(C)C(=O)O)cc1 (stereo unspecified) [IBUPROFEN]
ED50 (Rattus norvegicus [1]): 100 mg/kg

CS(=O)(=O)c1ccc(-c2[nH]c([N+](=O)[O-])cc2-c2ccc(F)cc2)cc1
ED50 (Rattus norvegicus [1]): 9 mg/kg

COc1ccc2c(c1)c(CC(=O)O)c(C)n2C(=O)c1ccc(Cl)cc1 [INDOMETHACIN]
ED50 (Rattus norvegicus [1]): 0.3 mg/kg

CS(=O)(=O)c1ccc(-c2[nH]c(S(=O)(=O)O)cc2-c2ccc(F)cc2)cc1.c1ccncc1
ED50 (Rattus norvegicus [1]): 12.7 mg/kg

CS(=O)(=O)c1ccc(-c2[nH]c(SC#N)cc2-c2ccc(F)cc2)cc1
no-effect dose (Rattus norvegicus [16]): >418 µM/kg
TD50 [4]: > 335 µmol/kg
ED50 (Rattus norvegicus [1]): 3.9 mg/kg
ED50 (Rattus norvegicus [8]; read-out: ED50): 10.5 µmol/kg
Max tolerated dose (Rattus norvegicus [17]): >418 µM/kg
ED35 (Mus musculus [18]): 8 mg/kg
ED50 (Rattus norvegicus [19]; read-out: ED50): 18.8 µmol/kg
ED50 (Rattus norvegicus [20]): 7 mg/kg
IC50 [21]: 0.08 µM
ED30 [22]: 268.5 µM/kg

CS(=O)(=O)c1ccc(-c2[nH]c(Cl)c(Cl)c2-c2ccc(F)cc2)cc1
ED50 (Rattus norvegicus [1]): 1.5 mg/kg

Cn1c(Br)cc(-c2ccc(F)cc2)c1-c1ccc(S(C)(=O)=O)cc1
Cmax [23]: 2.9 uM l-1
Vd [24]: 10 L/kg
TD50/ED50 [3]: > 100
TD50 [4]: > 416 µmol/kg
ED50 (Rattus norvegicus [1]): 1.7 mg/kg
ED50 (Rattus norvegicus [8]; read-out: ED50): 3.43 µmol/kg
half-life [25]: 13.7 h
half-life [26]: 4.3 h

CC(=O)n1c(Br)cc(-c2ccc(F)cc2)c1-c1ccc(S(C)(=O)=O)cc1
ED50 (Rattus norvegicus [1]): 36.2 mg/kg

CS(=O)(=O)c1ccc(-c2[nH]c(Cl)c(Br)c2-c2ccc(F)cc2)cc1
ED50 (Rattus norvegicus [1]): 3.4 mg/kg

CC(C)(C)OC(=O)n1c(Br)cc(-c2ccc(F)cc2)c1-c1ccc(S(C)(=O)=O)cc1
ED50 (Rattus norvegicus [1]): 31 mg/kg

CS(=O)(=O)c1ccc(-c2[nH]c(Br)cc2-c2ccc(F)cc2)cc1
no-effect dose (Rattus norvegicus [16]): >46 µM/kg
TD50/ED50 [3]: 36
TD50 [4]: 95.9 µmol/kg
ED50 (Rattus norvegicus [1]): 1.05 mg/kg
half-life [27]: 10.2 h
Ratio [28]: > 43
Cmax [29]: 2 uM l-1
ED50 (Rattus norvegicus [8]; read-out: ED50): 2.55 µmol/kg
Vd [30]: 3.5 L/kg
ED50 (Rattus norvegicus [19]; read-out: ED50): 22.7 µmol/kg
Cmax [31]: 3 uM l-1
half-life [32]: 9.9 h

CS(=O)(=O)c1ccc(-c2[nH]c(F)c(F)c2-c2ccc(F)cc2)cc1
ED50 (Rattus norvegicus [1]): 0.31 mg/kg

CCCCC1C(=O)N(c2ccccc2)N(c2ccccc2)C1=O [PHENYLBUTAZONE]
ED50 (Rattus norvegicus [1]): 10 mg/kg

Cn1c(Cl)c(Cl)c(-c2ccc(F)cc2)c1-c1ccc(S(C)(=O)=O)cc1
ED50 (Rattus norvegicus [1]): 5 mg/kg

Cc1ccc(S(=O)(=O)n2c(Br)cc(-c3ccc(F)cc3)c2-c2ccc(S(C)(=O)=O)cc2)cc1
ED50 (Rattus norvegicus [1]): > 9 mg/kg

CCOC(=O)CCCCn1c(Cl)cc(-c2ccc(F)cc2)c1-c1ccc(S(C)(=O)=O)cc1
ED50 (Rattus norvegicus [1]): > 100 mg/kg

CSc1cc(-c2ccc(F)cc2)c(-c2ccc(S(C)(=O)=O)cc2)[nH]1
no-effect dose (Rattus norvegicus [16]): >99 µM/kg
ED30 (Rattus norvegicus [33]): >276 µM/kg
TD50/ED50 [3]: > 83
ED50 (Rattus norvegicus [1]): 1.8 mg/kg
ED50 (Rattus norvegicus [34]): 25 mg/kg
Ratio [28]: > 30
ED50 (Rattus norvegicus [8]): 4.98 µM/kg
Max tolerated dose (Rattus norvegicus [17]): >199 µM/kg
ED50 (Rattus norvegicus [19]): 69.2 µM/kg
ED50 (Mus musculus [35]): 46.3 mg/kg
TD50 [36]: > 414 µmol/kg

CS(=O)(=O)c1ccc(-c2[nH]ccc2-c2ccc(F)cc2)cc1
ED50 (Rattus norvegicus [1]): > 100 mg/kg

CS(=O)(=O)c1ccc(-c2[nH]c(Br)c(Br)c2-c2ccc(F)cc2)cc1
Cmax [37]: 1.5 uM l-1
half-life [38]: 47.5 h
TD50/ED50 [3]: > 113
TD50 [4]: > 211 µmol/kg
ED50 (Rattus norvegicus [1]): 1.94 mg/kg
ED50 (Rattus norvegicus [8]; read-out: ED50): 4.1 µmol/kg
Vd [39]: 4.3 L/kg
half-life [40]: 29.3 h
Cmax [41]: 2.8 uM l-1

CS(=O)(=O)c1ccc(-c2[nH]c(C(=O)C(F)(F)F)cc2-c2ccc(F)cc2)cc1
ED50 (Rattus norvegicus [1]): 19.4 mg/kg

CS(=O)(=O)c1ccc(-c2[nH]c(I)cc2-c2ccc(F)cc2)cc1
ED50 (Rattus norvegicus [1]): 22 mg/kg

CS(=O)(=O)c1ccc(-c2[nH]c(F)cc2-c2ccc(F)cc2)cc1
ED50 (Rattus norvegicus [1]): 0.31 mg/kg

Cn1c(SC#N)cc(-c2ccc(F)cc2)c1-c1ccc(S(C)(=O)=O)cc1
ED50 (Rattus norvegicus [1]): > 27 mg/kg

CS(=O)(=O)c1ccc(-c2[nH]c(Br)c(Cl)c2-c2ccc(F)cc2)cc1
ED50 (Rattus norvegicus [1]): 4.28 mg/kg

Reference: ChEMBL document CHEMBL1127690, “Antiinflammatory 4,5-diarylpyrroles: synthesis and QSAR” (J Med Chem, 1994)
